In PubChem BioAssay AID504490 (NMMLSC, 2011) one finds inhibition data, which are given here for 86 compounds.

One may read the inhibition as the drop in the measured response relative to a control, in per cent.

The campaign covered roughly 340,000 compounds. About 1,100 (0.32%) were called active. The sample holds actives, similar compounds and a random draw of the others, so the mix is not that of the screen.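 The calls were made as follows: active = inhibition above a set limit, near 3 SD of compounds lacking own fluorescence (cut at about 54% in these data); inactive = the rest.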

The assay deals with beta-arrestin 1 C-terminal peptide binding to AP2 beta2-adaptin appendage (human). Put plainly: blockers of arrestin peptide association with AP2 adaptin – biochemical, GPCR trafficking, flow cytometry, primary screen (AID 504490).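 Also: plate controls were DMSO wells for no effect and 5 µM unlabelled arrestin peptide for full effect.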 Conditions: FITC-arrestin peptide / GST-AP2 beads, at 10 µM, stronger effect = higher value, AP2 beta2 appendage carries R879A mutation. An outline of the steps: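 System: GST-tagged AP2 beta2-adaptin appendage (R879A) on 4 µm glutathione beads / Reagent: FITC-arrestin peptide, 50 nM / Detection: HyperCyt-sampled flow cytometry, FL1 channel, ex 488/em 535 nm / Timing: 12 min plus 1 h, RT / Buffer or medium: PBS plus Tween 20 (0.05%) and BSA (0.1%)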
On the technique in general: A flow cytometer gives signals particle by particle.
For `Cc1cc(/C=C2/SC(=O)N(CC(=O)N3CCCC3)C2=O)c(C)n1C`, the inhibition was -9.22% (inactive).
With `Cc1ccc(NC(=O)CN2C(=O)NC(C)(c3ccc(Cl)cc3)C2=O)c(Br)c1` (stereo unspecified) the figure was -0.27% (inactive); with `O=C(C1CCCN1S(=O)(=O)c1ccc(Br)cc1)N1CCOCC1` (stereo unspecified), -2.49% (inactive); with `Cc1noc(C)c1CSc1nnc2ccc3ccccc3n12`, -1.44% (inactive).
Take `O=C(Nc1nc(-c2ccco2)c(-c2ccco2)s1)c1ccco1`: the inhibition is 8.21% (inactive).
In the case of `Cc1ccccc1Cn1c2ccccc2c2cnn(CC(=O)NCc3ccco3)c(=O)c21` it was -0.8% (inactive); in that of `COc1cccc(CN2CCNC(=O)C2CC(=O)N(C)CCc2ccccn2)c1` (stereo unspecified), -2.95% (inactive).
As to `Cc1ccc(C)c(NC(=S)NNC(=S)Nc2ccc(C(C)C)cc2)c1`, the inhibition is 60.6% (active).
With `O=P(c1ccc2c(c1)OCCO2)(N1CCOCC1)N1CCOCC1` the figure was 1.28% (inactive); with `COc1cc2c(cc1OC)CN(C(=O)c1cc(=O)c3ccccc3o1)CC2`, 82.5% (active); with `Cc1ccc(NC(=O)CN2CCC3(O)CCCCC3C2c2ccc3c(c2)OCO3)c(C)c1` (stereo unspecified), 1.75% (inactive).
In the case of `Cc1c(C(=O)NNC(=O)c2ccncc2)oc2ccccc12` it was -2.61% (inactive).
With `O=C(C1CCCO1)N1CCN(S(=O)(=O)c2ccc(Br)cc2)CC1` (stereo unspecified) the figure was 54.4% (active).
`O=C(COc1ccc(F)cc1Br)NCC1COc2ccccc2O1` (stereo unspecified): the inhibition is 0.24% (inactive).
With `Cc1ccc(C2(C)NC(=O)N(CC(=O)Nc3ccccc3C(=O)N3CCCCC3)C2=O)cc1` (stereo unspecified) the figure was 56.8% (active).
In the case of `CN1CCN(c2ccc(NC(=O)c3cc(Cl)c4c(c3)OCCO4)cc2)CC1` it was 30.2% (inactive); in that of `Clc1cc(-c2ccc(/C=N/n3cnnc3)o2)ccc1Br`, 1.32% (inactive); in that of `COc1cc2c(cc1NC(=O)CN1CCN(S(=O)(=O)c3ccc(F)cc3)CC1)oc1ccccc12`, 11.4% (inactive).
For `CCOc1ccc(/C=C2\SC(=S)N(NC(=O)c3ccncc3)C2=O)cc1OC`, the inhibition was 18.7% (inactive).
On to `CC(C)Cn1c(N)c(C(=O)COC(=O)CN2C(=O)C3CC=CCC3C2=O)c(=O)n(C)c1=O` (stereo unspecified), for which the inhibition is 1.01% (inactive).
With `CCOc1ccc(C(C)=O)cc1COC(=O)CN1C(=O)NC2(CCCC2)C1=O`, the inhibition was 3.04% (inactive).
In the case of `COc1ccccc1NC(=O)c1c(Br)cnn1C` it was 6.15% (inactive); in that of `C=CCn1c(C(C)NC(=O)CC)nc2ccccc21` (stereo unspecified), -3.06% (inactive); in that of `COc1ccc(Cc2nnc(SCC(=O)c3cccc([N+](=O)[O-])c3)n2C)cc1`, 7.36% (inactive).
With `NS(=O)(=O)c1ccc(CCNC(=O)CNC(=O)Cc2ccccc2)cc1` the figure was 3.4% (inactive); with `Cc1ccc(Cl)cc1-c1ccc(/C=N/n2cnnc2)o1`, 63.3% (active); with `Cc1cccn2c(=O)c(/C=C(\C#N)C(N)=O)c(N3CCCCCC3)nc12`, -21.3% (inactive).
With `COc1ccc(C(=O)Nc2ccc(-n3nncc3C(C)(C)C)cc2)cc1` the figure was -18.4% (inactive); with `COc1cccc(-n2c(SCC(=O)NC3CCS(=O)(=O)C3)nc3ccccc3c2=O)c1` (stereo unspecified), -2.41% (inactive); with `COCC(C)OC(=O)c1c(N)n(CCCN2CCOCC2)c2nc3ccccc3nc12` (stereo unspecified), -8.22% (inactive).
`CC(Oc1ccccc1)C(=O)NN1Cc2ccccc2C1=N` (stereo unspecified): the inhibition was 59.1% (active).
In the case of `COc1cc(C2/C(=C(\O)c3ccc4c(c3)CC(C)O4)C(=O)C(=O)N2c2nnc(C)s2)cc(OC)c1OC` (stereo unspecified) it was 18.6% (inactive).
In the case of `CCC(C)NC(=O)c1nn(C)c(=O)c2ccccc12` (stereo unspecified), the inhibition is -22% (inactive).
With `Cc1ccc(CNC(=O)C2CC(=O)N(C3CCCCCCC3)C2)cc1` (stereo unspecified) the figure was 93.8% (active).
In the case of `COC(=O)CN1C(=O)[C@H]2[C@@H](/C=C/c3ccccc3)N3C(=O)CN(Cc4ccccc4)C(=O)[C@@]3(Cc3ccccc3)[C@H]2C1=O` it was -5.14% (inactive); in that of `COC(=O)[C@H](C(C)C)n1c(C)c(C(C)=O)c(C(C)=O)c1C`, -0.72% (inactive).
With `CCN(CC)Cc1c(C(=O)N/N=C/c2cccc(OCc3ccc(F)cc3)c2)nnn1-c1nonc1N` the figure was -0.16% (inactive).
Consider `O=CN1CCN(C(=O)c2ccc3c(c2)OCO3)CC1`, for which the inhibition was -7.77% (inactive).
In the case of `CCOc1ccc(-n2c(SCC(N)=O)nnc2-c2ccco2)cc1` it was -5.91% (inactive); in that of `COc1ccccc1CNC(=O)COC(=O)c1cccs1`, -6.34% (inactive); in that of `C/C(=N\Nc1ccc([N+](=O)[O-])cc1)c1ccc(-n2nncc2C(C)(C)C)cc1`, 93.7% (active).
With `CC(NC(=O)C(=O)N/N=C/c1ccc(Cl)cc1)c1ccccc1` (stereo unspecified) the figure was 6.57% (inactive); with `Cc1ccc(NC(=S)Nc2ccc(F)cc2)cc1`, 2.86% (inactive).
On to `COc1ccc(-c2[nH]ncc2CN(C)Cc2c(C)n[nH]c2C)c(OC)c1`, for which the inhibition was 6.55% (inactive).
In the case of `CCCCN(C(=O)CSCc1ccc(C)cc1)c1c(N)n(Cc2ccccc2)c(=O)[nH]c1=O` it was -0.62% (inactive); in that of `O=C(NNC(=O)C1C2CCC(C2)C1C(=O)O)c1ccc(Cl)cc1` (stereo unspecified), 10.1% (inactive); in that of `Cc1ccc(NS(=O)(=O)c2cn(C)c(=O)n(C)c2=O)c(C)c1`, -3.22% (inactive).
In the case of `NS(=O)(=O)c1ccc(CNC(=O)c2cccc(Oc3ccccc3)c2)cc1` it was 10.4% (inactive); in that of `CC(C)(C)c1ccc(C(=O)NCCn2c(N)c(C#N)c3nc4ccccc4nc32)cc1`, 94.7% (active).
Turning to `COc1cccc(-n2c(SCC(=O)c3c[nH]c4ccccc34)nc3ccccc3c2=O)c1`, the inhibition is 105% (active).
In the case of `Cn1cnnc1Sc1ccc(CN2CCN(C3CCCC3)C(CCO)C2)o1` (stereo unspecified) it was -10.1% (inactive); in that of `Cc1ccc(C)c(Cn2cnc3c(oc4ccccc43)c2=O)c1`, 29.7% (inactive); in that of `CN1C(=O)/C(=C/c2ccco2)SC1=Nc1cccc(C(=O)O)c1`, 62.3% (active).
With `CC(NC(=O)COC(=O)c1cc(=O)[nH]c2ccccc12)c1ccccc1` (stereo unspecified) the figure was 11.9% (inactive).
With `Brc1ccccc1C1Nc2cccc3cccc(c23)N1`, the inhibition was 56% (active).
With `C/C(Cl)=C\Cn1c(Nc2cccc(C)c2)nc2c1c(=O)n(C)c(=O)n2C` the figure was -6.48% (inactive).
With `O=C(c1ccc(Cl)s1)N(Cc1nnc(-c2ccccc2Cl)o1)C1CC1` the figure was -9.93% (inactive).
In the case of `CCc1cccc(C)c1NC(=S)N(CCCN1CCN(C)CC1)Cc1cccs1` it was -5.26% (inactive); in that of `COc1ccc([C@H]2CC(=O)C=C(c3ccc(C)cc3)C2)cc1`, 18.7% (inactive); in that of `CCn1c(C)nc2cc(C(=O)NNS(=O)(=O)c3ccc(C)cc3C)ccc21`, -9.91% (inactive).
Turning to `Cc1c(C2=CCN(S(=O)(=O)c3ccc(Cl)cc3)CC2)c2ccccc2n1C`, the inhibition is 6.61% (inactive).
In the case of `S=C(Nc1cccnc1)Nc1ccccn1` it was 3.47% (inactive).
Turning to `Cc1ccc(S(=O)(=O)/N=C(/Nc2ccccn2)c2ccc(Cl)cc2)cc1`, the inhibition is 70.7% (active).
With `CCOc1ccccc1OCC(=O)Nc1ccccc1C(=O)NC1CC1`, the inhibition was -8.99% (inactive).
Regarding `CC(=O)Nc1ccc(NC(=O)CN2C(=O)COc3ccc(S(=O)(=O)N4CCCCC4)cc32)cc1`, the inhibition is -9.58% (inactive).
With `Cc1ccc(Nc2ccc(C(N)=O)cc2[N+](=O)[O-])cc1` the figure was 54.7% (active); with `O=C(NCCN1CCOC1=O)C1CCC(=O)N(CCc2ccc(Cl)cc2)C1` (stereo unspecified), -10.1% (inactive).
In the case of `COc1cccc(CNC(=O)C2CC(=O)N(C3CCCCCCC3)C2)c1` (stereo unspecified) it was -10.2% (inactive); in that of `Cn1cc(CCC(=O)N2CCCC(C(=O)c3ccc(C(C)(C)C)cc3)C2)cn1` (stereo unspecified), 5.89% (inactive); in that of `Oc1ccc(C2Nc3cccc4cccc(c34)N2)cc1`, 56.2% (active).
In the case of `CC1CN(C(=O)c2ccccc2NS(=O)(=O)c2cccc([N+](=O)[O-])c2)CC(C)O1` (stereo unspecified) it was 2.09% (inactive); in that of `O=C1NC(=O)C(CCc2ccccc2)(c2ccccc2)N1` (stereo unspecified), -9.95% (inactive).
Take `C=C1c2cccc(OC)c2O[C@H](C(=O)OCC)[C@@H]1CCCCCC`: the inhibition was -3.22% (inactive).
With `Cc1ccc(S(=O)(=O)N2CCN(C(=O)c3ccccc3-c3nc4ccccc4s3)CC2)c(C)c1` the figure was 66.5% (active).
With `COc1cccc(C(=O)n2ccc(-c3cccs3)n2)c1` the figure was 4.99% (inactive); with `CC(C)c1ccc(NC(=S)NC2CC3C=CC2C3)cc1` (stereo unspecified), -12.9% (inactive); with `CC(Sc1ncnc2c1cnn2-c1ccccc1)C(=O)Nc1ccc(N2CCOCC2)cc1` (stereo unspecified), 52.7% (inactive).
In the case of `CCCCN(CC)CCNC(=O)CCNC(=O)Cn1ccc2ccccc2c1=O`, the inhibition was 1.19% (inactive).
Regarding `CC1CCN(C(=O)COC(=O)c2cc(=O)[nH]c3ccccc23)CC1`, the inhibition is -3.58% (inactive).
Regarding `C=CCO/N=C(\C)c1c(O)c(C)c(-c2ccccc2)n(-c2ccccc2)c1=O`, the inhibition was 32.4% (inactive).
With `COCCNC(=O)Nc1ccc2nc(-c3ccco3)c(-c3ccco3)nc2c1` the figure was 68% (active); with `CN(C)c1ccc(C2N(C)C(=O)c3ccccc3N2C)cc1` (stereo unspecified), -7.07% (inactive); with `N#CCSc1nn(-c2ccc(F)cc2)c(=S)s1`, 1.03% (inactive).
With `COc1cccc(OCC(O)CNC(=O)c2oc3c(C)c(C)ccc3c2C)c1` (stereo unspecified) the figure was 2.32% (inactive); with `COc1cccc(C2SCC(=O)N2c2cccc(C)c2)c1OC` (stereo unspecified), 3.87% (inactive); with `CN(C(=O)c1cccc([N+](=O)[O-])c1)c1ccccc1C(=O)NCc1ccccc1`, -22.1% (inactive).
